Values without a mark were called inactive. Results filed as inconclusive are left out. Activity calls are given as the source filed them.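 Rule for the calls, unless noted: active = growth inhibition above 25% in both replicates, a cutoff set 3 SD above the mean; inconclusive = above 25% in only one replicate; inactive = the rest.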
What was measured:
[1] = S. cerevisiae growth inhibition in permissive medium (OD615), pilot counter-assay for S. cerevisiae lifespan shortening project, permissive growth control (AID 705); conditions: OD615, 24 h, at 10 µM, active compounds read high
Procedure, shortened: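 Material: engineered DeaD yeast; Compound: one dose 10 µM, DMSO 0.25% final; Detection: absorbance (optical density) at 615 nm; Buffer or medium: permissive raffinose/galactose medium; Timing: 24 h exposure, 30 °C.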

[2] = S. cerevisiae growth inhibition in restrictive medium, OD615, pilot screen, restrictive growth control, yeast lifespan reduction project (AID 706;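 active = growth inhibition above a set limit, 3 SD over mean compound inhibition, in both replicates, cut at about 43% in these data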;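 note: modified DeaD lifespan yeast strain shifted to restrictive glucose medium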); conditions: OD615, 48 h, at 10 µM, active compounds read high
Procedure, shortened: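 Buffer or medium: restrictive glucose medium (CSMM-D); test system: modified S. cerevisiae; doses: single dose of 10 µM compound final, 0.25% DMSO; schedule: 48 h compound exposure at 30 °C; detection: absorbance (optical density) measured at 615 nm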

[3] = doxorubicin toxicity protection in MRP-1 cells – H69AR cells, CellTiter-Glo, duplicate, MRP-1 activator project, pilot screen (AID 807;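 active = viability increase at or above a cutoff of the median across tested compounds plus 3 SD, cut at about 8.5% in these data, passing the limit was not always enough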;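 note: compound pretreatment 18-22 h then 72 h combined with doxorubicin; 0% = doxorubicin alone and 100% = vehicle without doxorubicin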); conditions: H69AR viability with doxorubicin, CellTiter-Glo luminescence; at 10 µM; active compounds read high
[4] = viability of HCT116 without oncogenic beta-catenin – human colon tumor cells, pilot screen (AID 823;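 active = cell viability at or below a set limit in both duplicate runs, the limit being the all-compound median minus 4 SD, cut at about 23% in these data, passing the limit was not always enough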;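 note: 0% = wells killed by 20 µM Hyamine and 100% = untreated DMSO cell wells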); conditions: HCT116 beta-catenin knockout viability, CellTiter-Glo, 60 h; at 10 µM; active compounds read low
[5] = viability of PTEN-null HCT116 cells – cell-based, HCT116 clonal line, CellTiter-Glo, pilot screen (AID 824;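 active = viability at or below 27.92% in each of two runs, the all-compound median minus 4 SD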;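 note: 0% = 20 µM Hyamine control and 100% = vehicle cell control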); conditions: HCT116 PTEN-deleted viability, 60 h, at 10 µM, active compounds read low
[6] = RAM pathway blockade in budding yeast – dse1pr::URA3 reporter, 5-FOA selection, pilot screen (AID 869;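 active = inhibition over a set limit, the all-compound mean plus 3 SD, in both replicate runs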;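 note: 0% = DMSO wells with no growth and 100% = 10 µM 1-NA-PP1 with full growth; RAM network block rescues cells from 5-FOA so hits raise OD615 growth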); conditions: S. cerevisiae dse1pr::URA3 5-FOA growth, OD615, 2 d; at 10 µM; active compounds read high; strain carries analog-sensitive mutant Cbk1 kinase
[7] = RAM signaling pathway blockade in yeast – S. cerevisiae, Pdr1DBD-CYC8 efflux-inhibited sensitized strain, primary screen (AID 1298;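 active = RAM network inhibition above 8.4% in each of two replicates, 3 SD over the compound average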;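 note: 0% = DMSO untreated cells without growth and 100% = 10 µM 1-NA-PP1 full growth; higher means more yeast growth rescued from 5-FOA killing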); conditions: S. cerevisiae cbk1-as DSE1-URA3 strain, 5-FOA growth OD615, 2 d; at 50 µM; active compounds read high

Row | SMILES | growth inhibition [1] | growth inhibition [2] | viability increase [3] | viability [4] | viability [5] | inhibition [6] | RAM network inhibition [7]
1 | COc1ccccc1CCNC(=O)c1cnn2c(C(F)F)cc(C)nc12 | -0.75% | 11.3% | -0.37% | 103% | 97.7% | -0.1% | 4.32%
2 | COc1cc(C(=O)Nc2cc(C)c(OCC(=O)N3CCOCC3)c(C)c2)cc(OC)c1OC | -2.29% | 1.77% | -2.98% | 88.8% | 90.4% | 1.64% | 4.86%
3 | CCN(CC)C(=O)c1cc2c(=O)n3ccccc3nc2s1 | -4.75% | -3.33% | -3.66% | 93.7% | 96.2% | 1.94% | 0.68%
4 | CCCCN1C(=O)C(O)(CC(=O)c2ccccc2OC)c2ccccc21 (stereo not given) | -13.7% | -5.6% | -3.31% | 79.6% | 89.5% | 1.89% | 2.02%
5 | O=C(NCCn1ccc2ccccc21)c1ccc(S(=O)(=O)N2CCOCC2)cc1 | 3.54% | -8.71% | -2.92% | 101% | 96.7% | 0.33% | 6.66%
6 | c1ccc(CSc2nnc(-c3ccncc3)o2)cc1 | -3.77% | 9.8% | -2.83% | 109% | 96.3% | 0.73% | 1.96%
7 | Cc1cc2cc(CNS(=O)(=O)N(C)C)ccc2[nH]1 | 0.12% | -6.88% | -0.59% | 101% | 106% | 1.48% | 3.27%
8 | COc1ccc2cc3c(N)nn(C(=O)Cc4ccccc4OC)c3nc2c1 | 10.1% | 17.7% | -8.54% | 2.78% (active) | 5.52% (active) | 0.65% | 2.84%
9 | COc1ccc(OC)c(S(=O)(=O)Nc2ccc(OCC(=O)O)cc2)c1 | -9.87% | -4.85% | -0.45% | 98.3% | 91.1% | 0.98% | 2.71%
10 | Fc1ccc(Nc2nc(N3CCOCC3)c3ccccc3n2)cc1 | -3.31% | -13.7% | -3.18% | 93.5% | 93.4% | 0.45% | 2.64%
11 | CC(=O)NC(C)(C)C1CC=C(C)/C(=N\O)C1 (stereo not given) | -3.7% | -1.12% | -0.02% | 104% | 101% | 1.36% | -0.78%
12 | CCCC1(C(=O)O)NC(c2ccccc2O)C2C(=O)N(Cc3ccccc3)C(=O)C21 (stereo not given) | 7.11% | 6.84% | -1.02% | 97.5% | 90.8% | 0.45% | 0.88%
13 | Cc1cccc(NC(=O)NCCN2C(=O)C3C4C=CC(C4)C3C2=O)c1 (stereo not given) | -11.4% | 8.84% | -1.25% | 104% | 96.4% | 1.83% | 0.37%
14 | CC(=O)c1cc(Cc2csc(C(C)=O)c2)cs1 | -9.93% | -5.34% | -2.14% | 100% | 100% | 1.38% | 3.88%
15 | COc1ccc(Cn2nnc3c(=O)[nH]c(C4CCCN(C(=O)c5ccccc5)C4)nc32)cc1 (stereo not given) | -8.47% | -8.09% | -1.66% | 108% | 99.9% | -0.35% | 3.06%
